Like-named read-outs stand apart in the source and are kept apart here. Marks after values point to notes of the source that are not given here.
Key:
[1] = format: in vivo, human; conditions: for CL/F / AUC(0-t) / AUC(0-inf) / Cmax / half-life / tmax: plasma; for AUC(0-t) / AUC(0-inf) / Cmax / half-life / tmax: human, po; for AUC(0-t): AUC0–t; for AUC(0-inf): AUC0–∞
Outline: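 Heparinised plasma was taken predose and at 0.5–48 h, spun within 30 min and stored at −70 °C. Parent and metabolite were measured by SPE LC–MS/MS; noncompartmental AUC, with ANOVA on log values giving geometric-mean ratio and 90% CI.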

[2] = cited from earlier work
[3] = 10 mg, MTX 10 mg oral alone (Day 1), N = 1
[4] = 12.5 mg, MTX 12.5 mg oral alone (Day 1), N = 1
[5] = 17.5 mg, MTX 17.5 mg oral alone (Day 1), N = 1
[6] = MTX 12.5 mg oral + Apremilast 30 mg Q12H (Day 8), N = 1
[7] = MTX 17.5 mg oral + Apremilast 30 mg Q12H (Day 8), N = 1
[8] = methotrexate in plasma, ANOVA, N = 15
[9] = methotrexate in plasma, all dose groups, N = 15, acceptance range 80–125%

- CL/F ([1]; MTX 10 mg oral alone (Day 1), N = 1): 120 mL/min
- CL/F ([1]; MTX 12.5 mg oral alone (Day 1), N = 1): 88 mL/min
- CL/F ([1]; MTX 17.5 mg oral alone (Day 1), N = 1): 129 mL/min
- CL/F ([1]; MTX 20 mg oral alone (Day 1), N = 6, arithmetic mean (SD)): 122 (33.7) mL/min
- AUC(0-t) [1, 3]: 1390 ng·h/mL
- AUC(0-inf) [1, 3]: 1380 ng·h/mL
- Cmax [1, 3]: 323 ng/mL
- half-life ([1]; 10 mg, t1/2, MTX 10 mg oral alone (Day 1), N = 1): 3.5 h
- tmax [1, 3]: 1.45 h
- AUC(0-t) [1, 4]: 2360 ng·h/mL
- Cmax [1, 4]: 528 ng/mL
- half-life ([1]; 12.5 mg, t1/2, MTX 12.5 mg oral alone (Day 1), N = 1): 3.6 h
- tmax [1, 4]: 1 h
- AUC(0-t) [1, 5]: 2250 ng·h/mL
- Cmax [1, 5]: 646 ng/mL
- half-life ([1]; 17.5 mg, t1/2, MTX 17.5 mg oral alone (Day 1), N = 1): 5.6 h
- tmax [1, 5]: 1 h
- AUC(0-t) [1, 6]: 3020 ng·h/mL
- AUC(0-t) [1, 7]: 2270 ng·h/mL
- AUC(0-inf) [1, 6]: 3010 ng·h/mL
- Cmax [1, 6]: 669 ng/mL
- Cmax [1, 7]: 565 ng/mL
- half-life ([1]; t1/2, MTX 12.5 mg oral + Apremilast 30 mg Q12H (Day 8), N = 1): 3.2 h
- tmax [1, 6]: 2.07 h
- tmax [1, 7]: 1 h
- Intra-subject CV% of AUC0–∞ ([1]; methotrexate in plasma, ANOVA, N = 14): 11.19%
- Intra-subject CV% of AUC0–t [1, 8]: 10.57%
- Intra-subject CV% of Cmax [1, 8]: 11.07%
- AUC0–∞ ratio of geometric means (“methotrexate + apremilast”/“methotrexate”) ([1]; methotrexate in plasma, all dose groups, N = 14, acceptance range 80–125%): 100.39
- tmax median difference (“MTX + Apremilast” − “MTX”) ([1]; methotrexate in plasma, all dose groups, N = 15, Hodges–Lehmann): 0.235 ^d hr
- AUC0–t ratio of geometric means (“methotrexate + apremilast”/“methotrexate”) [1, 9]: 99.90
- Cmax ratio of geometric means (“methotrexate + apremilast”/“methotrexate”) [1, 9]: 99.49
SMILES: CN(Cc1cnc2nc(N)nc(N)c2n1)c1ccc(C(=O)N[C@@H](CCC(=O)O)C(=O)O)cc1 [MTX, methotrexate, reference compound]
- 90% CI for Cmax, AUC0–t and AUC0–∞ versus FDA acceptance range of 80–125% ([1]; methotrexate with versus without apremilast): within the acceptance range for equivalency
- Fraction metabolized to 7-hydroxy methotrexate [2]: ~10%

From publication PMC4467241 (Clinical Pharmacology in Drug Development, 2014)
